The source made the active and inactive calls. No cut-off for these calls is given here.
Columns and labels:
[1] = Oral bioavailability in Sprague-Dawley rat at 30 mg/kg by LC-MS/MS analysis; format: ADME, organism-based; conditions: in vivo
Method in brief: (§1)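 Adult male SD rats (n = 4/group) got a single dose of compound in distilled water, orally or by injection. Blood (100–200 µL) was drawn from the orbit at 11 time points over 24 h. Blood drug levels were measured by LC–MS/MS.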

[2] = Mean residence time (0 to infinity) in Sprague-Dawley rat blood at 30 mg/kg, po by LC-MS/MS analysis; format: ADME, organism-based; parameters: dose 30 mg/kg, route oral; conditions: whole blood; method in brief: as §1
[3] = Apparent clearance in Sprague-Dawley rat blood at 10 mg/kg, iv by LC-MS/MS analysis; format: ADME, organism-based; parameters: dose 10 mg/kg, route intravenous; conditions: whole blood, read-out: CL(app) (converted); method in brief: as §1
[4] = Half life in Sprague-Dawley rat blood at 30 mg/kg, po by LC-MS/MS analysis; format: ADME, organism-based; parameters: dose 30 mg/kg, route oral; conditions: whole blood; method in brief: as §1
[5] = molecular target: Dipeptidyl peptidase 9 (Homo sapiens) (UniProt Q86TI2); assay: Inhibition of DPP9 (unknown origin) up to 10 uM
Dipeptidyl peptidase 9 (Homo sapiens), sequence (Q86TI2 2-863 limits assumed): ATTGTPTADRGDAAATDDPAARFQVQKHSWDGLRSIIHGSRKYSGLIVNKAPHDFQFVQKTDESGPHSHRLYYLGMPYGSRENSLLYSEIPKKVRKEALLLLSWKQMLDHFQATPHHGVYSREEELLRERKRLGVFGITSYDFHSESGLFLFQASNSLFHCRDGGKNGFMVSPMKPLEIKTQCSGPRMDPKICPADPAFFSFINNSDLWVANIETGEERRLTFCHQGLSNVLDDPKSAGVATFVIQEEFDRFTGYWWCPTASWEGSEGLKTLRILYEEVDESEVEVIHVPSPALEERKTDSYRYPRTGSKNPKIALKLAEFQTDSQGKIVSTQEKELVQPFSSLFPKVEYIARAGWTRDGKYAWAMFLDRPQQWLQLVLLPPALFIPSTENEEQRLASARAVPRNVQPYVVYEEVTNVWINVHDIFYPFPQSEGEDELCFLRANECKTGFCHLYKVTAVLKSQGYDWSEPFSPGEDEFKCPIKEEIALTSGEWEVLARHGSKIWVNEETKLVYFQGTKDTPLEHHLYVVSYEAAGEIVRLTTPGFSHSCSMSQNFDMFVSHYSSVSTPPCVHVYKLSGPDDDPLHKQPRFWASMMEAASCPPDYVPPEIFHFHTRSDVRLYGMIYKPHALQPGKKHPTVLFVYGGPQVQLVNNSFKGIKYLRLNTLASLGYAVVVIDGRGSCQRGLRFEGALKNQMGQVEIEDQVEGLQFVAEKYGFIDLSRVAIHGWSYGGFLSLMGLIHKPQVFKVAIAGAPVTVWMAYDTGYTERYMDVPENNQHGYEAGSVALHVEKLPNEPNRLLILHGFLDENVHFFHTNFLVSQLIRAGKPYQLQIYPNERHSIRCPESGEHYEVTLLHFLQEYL
Method in brief: (§2)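 Compounds were serially diluted from DMSO into 20 mM Tris pH 7.4, 20 mM KCl, 0.1 mg/mL BSA. Enzyme was pre-incubated with compound for 10 min at ambient temperature. Reaction was started with Gly-Pro-AMC (10 µM final). Fluorescence (ex 400/em 505 nm) was read kinetically for 5–10 min or at a 10 min endpoint.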

[6] = molecular target: Dipeptidyl peptidase 8 (Homo sapiens) (UniProt Q6V1X1); assay: Inhibition of DPP8 (unknown origin) up to 10 uM; method in brief: as §2
Dipeptidyl peptidase 8 (Homo sapiens), sequence (Q6V1X1 whole entry, looked up): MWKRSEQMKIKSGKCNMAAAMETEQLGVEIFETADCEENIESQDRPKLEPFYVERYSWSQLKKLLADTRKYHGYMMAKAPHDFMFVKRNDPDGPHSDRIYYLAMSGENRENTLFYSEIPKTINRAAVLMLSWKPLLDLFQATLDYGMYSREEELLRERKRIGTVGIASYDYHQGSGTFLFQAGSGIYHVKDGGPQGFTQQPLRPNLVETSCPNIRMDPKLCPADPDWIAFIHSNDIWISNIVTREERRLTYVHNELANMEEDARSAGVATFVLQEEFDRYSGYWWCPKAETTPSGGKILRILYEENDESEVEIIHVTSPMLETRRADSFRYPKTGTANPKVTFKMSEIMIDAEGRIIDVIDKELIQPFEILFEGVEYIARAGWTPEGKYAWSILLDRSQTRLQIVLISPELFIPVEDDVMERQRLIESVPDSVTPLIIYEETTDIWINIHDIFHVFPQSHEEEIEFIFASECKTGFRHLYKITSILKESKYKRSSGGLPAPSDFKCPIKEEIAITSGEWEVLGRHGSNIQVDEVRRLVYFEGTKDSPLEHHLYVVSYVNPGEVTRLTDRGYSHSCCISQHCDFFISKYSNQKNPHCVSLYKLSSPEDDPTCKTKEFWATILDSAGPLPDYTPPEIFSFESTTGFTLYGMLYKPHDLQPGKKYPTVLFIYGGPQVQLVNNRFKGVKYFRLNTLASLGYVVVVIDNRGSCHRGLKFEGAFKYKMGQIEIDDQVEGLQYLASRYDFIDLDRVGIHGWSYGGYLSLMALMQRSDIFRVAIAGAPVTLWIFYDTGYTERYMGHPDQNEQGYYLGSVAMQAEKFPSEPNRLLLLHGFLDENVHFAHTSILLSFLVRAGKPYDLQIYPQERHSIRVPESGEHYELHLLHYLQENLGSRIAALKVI

[7] = AUC (0 to infinity) in Sprague-Dawley rat blood at 30 mg/kg, po by LC-MS/MS analysis; format: ADME, organism-based; parameters: time infinity, dose 30 mg/kg, route oral; conditions: whole blood; method in brief: as §1
[8] = Inhibition of CYP3A (unknown origin) up to 30 uM; format: ADME; conditions: human
[9] = Apparent volume of distribution in Sprague-Dawley rat blood at 10 mg/kg, iv by LC-MS/MS analysis; format: ADME, organism-based; parameters: dose 10 mg/kg, route intravenous; conditions: whole blood, read-out: Vz; method in brief: as §1

Compound | bioavailability [1] [%] | MRT inf [2] [h] | clearance [3] [mL/min/kg] | half-life [4] [h] | inhibition [5] | inhibition [6] | AUC(0-inf) [7] [ng·h/mL] | inhibition (INH) [8] | Vd [9] [L/kg]
CC#CCn1c(N2CCC[C@@H](N)C2)nc2ccn(Cc3nc(C)c4ccccc4n3)c2c1=O | 82.9 | 8.3 | 16.7 | 4.9 | inactive | inactive | 25300 | Not Active | 4
N#Cc1ccccc1Cn1c(N2CCC[C@@H](N)C2)nc2c(Br)c[nH]c2c1=O | 41 |  |  | 2 |  |  |  |  | 

From ChEMBL document CHEMBL2346603, “Discovery of potent dipeptidyl peptidase IV inhibitors through pharmacophore hybridization and hit-to-lead optimization” (Bioorg Med Chem, 2013)
